Laboratory results published in ChEMBL document CHEMBL4765239, “Discovery of a Novel Highly Selective Histamine H4 Receptor Antagonist for the Treatment of Atopic Dermatitis” (J Med Chem, 2018).
Active and inactive are the calls of the source. No cut-off for these calls is given here.

Assays:
Mus musculus [1] = assay: Anti-pruritus activity in ICR mouse with histamine-induced itching assessed as reduction of scratching bouts at 10 mg/kg, po administered 30 mins prior to histamine challenge and measured upto 20 mins; assay type: functional; design: scale not given: the % may be the effect or the level left; settings: time 50 min
Summary of the method: (§1)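 Female ICR mice (n=8-10 per group), back skin clipped 24 h before. Oral dose in 20% hydroxypropyl-β-cyclodextrin given 30 min before intradermal pruritogen in saline: histamine 300 nmol, substance P 100 nmol or C48/80 100 µg. Scratching bouts counted from video for 20 min after injection. Mean ± S.E.M., Student's t-test.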

[2] = biological target: T1, Histamine H4 receptor (Mus musculus) (UniProt Q91ZY2); assay: Agonist activity at recombinant mouse histamine H4 receptor expressed in CHO-K1 cells assessed as stimulation of [35S]-GTPgammaS binding by scintillation proximity assay; assay type: functional, cell membranes; settings: Cell membrane
T1 sequence (whole entry): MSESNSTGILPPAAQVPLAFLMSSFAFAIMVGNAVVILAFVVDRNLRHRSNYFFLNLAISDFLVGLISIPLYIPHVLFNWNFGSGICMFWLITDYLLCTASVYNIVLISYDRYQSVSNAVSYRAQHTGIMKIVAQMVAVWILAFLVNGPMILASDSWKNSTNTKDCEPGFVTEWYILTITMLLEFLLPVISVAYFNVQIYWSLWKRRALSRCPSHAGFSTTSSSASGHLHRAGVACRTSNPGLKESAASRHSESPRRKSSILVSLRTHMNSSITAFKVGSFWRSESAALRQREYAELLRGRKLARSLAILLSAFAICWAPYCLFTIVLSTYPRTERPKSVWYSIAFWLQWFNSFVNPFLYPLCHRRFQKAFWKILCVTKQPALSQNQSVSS
Summary of the method: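 GTPγ35S binding on recombinant mouse H4R, run by an outside contractor. R-α-methylhistamine served as reference agonist and thioperamide as reference antagonist.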

[3] = Protein binding in human plasma; assay type: ADME, cell-free; settings: read-out: PPB (converted)
Mus musculus [4] = assay: Anti-pruritus activity in ICR mouse with histamine-induced itching assessed as free plasma concentration causing 50% reduction of scratching bouts at 10 mg/kg, po administered 30 mins prior to histamine challenge and measured upto 20 mins; assay type: functional; settings: time 50 min
Summary of the method: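 Female ICR mice, oral dose in 20% hydroxypropyl-β-cyclodextrin 30 min before intradermal histamine (300 nmol). Scratching bouts counted over 20 min from video. Free plasma concentration at Tmax was plotted against the scratching response.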

Mus musculus [5] = assay: Anti-pruritus activity in ICR mouse with histamine-induced itching assessed as reduction of scratching bouts administered orally 30 mins prior to histamine challenge and measured upto 20 mins; assay type: functional, organism-based; settings: dose 2-50 mg/kg, time 50.0 min
[6] = AUC (all) in ICR mouse at 50 mg/kg, po measured upto 24 hrs by LC-MS/MS analysis; assay type: ADME, organism-based; design: route oral, dose 50 mg/kg, time <=24; settings: in vivo
Summary of the method: (§2)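 Female ICR mice, n=3 per group, given test compound orally. Blood sampled at 0.5, 1, 2, 4, 7 and 24 h post dose; plasma levels quantified by LC-MS/MS. Parameters from non-compartmental analysis.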

[7] = Ratio of anti-pruritus activity in ICR mouse with histamine-induced itching assessed as free plasma concentration causing 50% reduction of scratching bouts at 10 mg/kg, po administered 30 mins prior to histamine challenge and measured upto 20 mins to Ic50 for displacement of [3H]-histamine from recombinant mouse histamine H4 receptor expressed in CHO-K1 cell membranes
Summary of the method: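 Itch model: female ICR mice (n=8-10), back clipped 24 h earlier, dosed orally in 20% hydroxypropyl-β-cyclodextrin 30 min before intradermal histamine (300 nmol, saline). Scratching bouts were videorecorded for 20 min. Free plasma concentration taken at Tmax. Binding used CHO-K1 mouse H4R membranes with [3H]histamine in 50 mM Tris-HCl pH 7.4, 30 min at 27 °C, then filtration and scintillation counting.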

Mus musculus [8] = assay: Anti-pruritus activity in ICR mouse with C48/80-induced itching assessed as reduction of scratching bouts at 50 mg/kg, po administered 30 mins prior to […] and measured upto 20 mins; assay type: functional, organism-based; settings: time 50.0 min; summary of the method: as §1
[9] = AUC (all) in ICR mouse at 2 mg/kg, po measured upto 24 hrs by LC-MS/MS analysis; assay type: ADME, organism-based; design: route oral, dose 2 mg/kg, time <=24; settings: in vivo; summary of the method: as §2
[10] = Tmax in ICR mouse at 2 mg/kg, po measured upto 24 hrs by LC-MS/MS analysis; assay type: ADME, organism-based; settings: in vivo; summary of the method: as §2
[11] = Tmax in ICR mouse at 50 mg/kg, po measured upto 24 hrs by LC-MS/MS analysis; assay type: ADME, organism-based; settings: in vivo; summary of the method: as §2
[12] = Cmax in ICR mouse at 10 mg/kg, po measured upto 24 hrs by LC-MS/MS analysis; assay type: ADME, organism-based; design: route oral, dose 10 mg/kg, time <=24; settings: in vivo; summary of the method: as §2
Histamine H4 receptor [13] = biological target: Histamine H4 receptor (Homo sapiens, UniProt Q9H3N8); assay: Displacement of [3H]-histamine from recombinant human histamine H4 receptor expressed in CHO-K1 cell membranes measured after 30 mins by microbeta scintillation counting method; design: species or system Cell membrane
[14] = biological target: Histamine H2 receptor (Homo sapiens) (UniProt P25021); assay: Displacement of [125I]-aminopotentidine from recombinant human histamine H2 receptor after 120 mins by radiometric scintillation counting analysis
[15] = biological target: T2, 5-hydroxytryptamine receptor 3A (Homo sapiens) (UniProt P46098); assay: Displacement of [3H]BRL 43694 from human recombinant 5-HT3 receptor at 10 uM after 120 mins by scintillation counting analysis relative to control
T2 sequence (whole entry): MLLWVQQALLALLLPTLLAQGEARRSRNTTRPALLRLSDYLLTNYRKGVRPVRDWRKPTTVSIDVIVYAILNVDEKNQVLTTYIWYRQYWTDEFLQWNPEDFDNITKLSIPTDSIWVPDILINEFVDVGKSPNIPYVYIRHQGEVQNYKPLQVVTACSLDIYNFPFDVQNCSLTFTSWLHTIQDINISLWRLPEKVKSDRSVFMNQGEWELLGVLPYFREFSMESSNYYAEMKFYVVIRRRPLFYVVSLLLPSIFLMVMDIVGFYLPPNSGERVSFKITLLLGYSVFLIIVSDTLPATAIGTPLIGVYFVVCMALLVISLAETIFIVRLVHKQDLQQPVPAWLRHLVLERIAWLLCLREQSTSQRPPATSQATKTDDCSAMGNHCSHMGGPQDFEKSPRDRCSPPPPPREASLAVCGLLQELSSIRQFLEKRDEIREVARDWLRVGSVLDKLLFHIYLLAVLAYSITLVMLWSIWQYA

[16] = Protein binding in mouse plasma; assay type: ADME, cell-free; settings: read-out: PPB (converted)
Histamine H4 receptor [17] = biological target: T3, Histamine H4 receptor (Mus musculus, UniProt Q91ZY2); assay: Displacement of [3H]-histamine from recombinant mouse histamine H4 receptor expressed in CHO-K1 cell membranes measured after 30 mins by microbeta scintillation counting method; design: species or system Cell membrane
T3 sequence (Q91ZY2 whole entry): T1 sequence (whole entry)
Summary of the method: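 Competitive binding on CHO-K1 membranes expressing human H3R ([3H]Nα-methylhistamine) or mouse H4R ([3H]histamine). Run in 50 mM Tris-HCl pH 7.4 for 30 min at 27 °C, then filtered onto 0.5% PEI-treated glass fiber and washed three times with ice-cold buffer. Bound radioactivity read by liquid scintillation counting.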

[18] = Cmax in ICR mouse at 50 mg/kg, po measured upto 24 hrs by LC-MS/MS analysis; assay type: ADME, organism-based; design: route oral, dose 50 mg/kg, time <=24; settings: in vivo; summary of the method: as §2
Mus musculus [19] = assay: Anti-pruritus activity in ICR mouse with substance P-induced itching assessed as reduction of scratching bouts at 50 mg/kg, po administered 30 mins prior to […] and measured upto 20 mins; assay type: functional, organism-based; settings: time 50.0 min; summary of the method: as §1
Mus musculus [20] = assay: Anti-pruritus activity in ICR mouse with histamine-induced itching assessed as reduction of scratching bouts at 50 mg/kg, po administered 30 mins prior to histamine challenge and measured upto 20 mins; assay type: functional; settings: 50 min; summary of the method: as §1

Chain of Histamine H2 receptor (Homo sapiens) (P25021 whole entry): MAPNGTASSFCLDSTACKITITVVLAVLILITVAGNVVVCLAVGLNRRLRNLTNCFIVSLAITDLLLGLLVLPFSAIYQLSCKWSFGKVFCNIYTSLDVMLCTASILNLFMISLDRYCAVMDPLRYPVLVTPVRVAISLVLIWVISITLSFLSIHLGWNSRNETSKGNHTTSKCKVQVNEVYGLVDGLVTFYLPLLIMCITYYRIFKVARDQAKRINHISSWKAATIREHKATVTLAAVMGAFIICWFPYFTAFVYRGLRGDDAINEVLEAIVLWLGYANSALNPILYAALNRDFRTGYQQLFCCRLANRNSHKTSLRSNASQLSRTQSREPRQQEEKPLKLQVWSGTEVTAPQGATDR

Activity [2]: inactive | fraction unbound [3]: 0.265 | AUC at 24 h [6]: 62600 ng·h/mL | AUC at 24 h [9]: 251 ng·h/mL | Tmax [10]: 30 min | Tmax [11]: 30 min | Cmax [12]: 1820 ng/mL | IC50 (Histamine H4 receptor [13]): 27 nM | Activity [14]: inactive | inhibition [15]: 14% | fraction unbound [16]: 0.348 | IC50 (Histamine H4 receptor [17]): 290 nM | Cmax [18]: 7690 ng/mL
Structure (SMILES): CNC1CN(c2nc3ncc(Br)cc3n3nnnc23)C1
Activity (Mus musculus [1]): <=50% | Cp(f) (Mus musculus [4]): 1.89 µM | Activity (Mus musculus [5]): Dose-dependent effect | Ratio [7]: 3 | Activity (Mus musculus [8]): Active | Activity (Mus musculus [19]): Active | inhibition in vivo at 50 mg/kg (Mus musculus [20]): 100%
